Source: PubChem (several laboratories)
HEK293 NFkB inh: inhibitors of the PMA/ionomycin-induced NF-kB reporter in HEK293 cells; AID 465; 62,000 tested, 0.21% active; HEK-293 NF-kB luciferase reporter, luminescence; inhibition, % at 3 µM;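 active means inhibition above the mean of all tested compounds plus 3 SD, cut at about 40% in these data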
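System – HEK-293 cells with stable firefly luciferase reporter driven by four HIV NF-kB elements · Doses – one dose, 3 µM · Schedule – 1 h compound pre-incubation, 16 h PMA/ionomycin at 37 °C · Technique – luminescence from luciferase substrate reagent · Measure – percent inhibition normalized per plate to DMSO and reference-inhibitor controls · Replicates – tested once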
Her2 expr inh: inhibitors of human Her2 kinase expression; P04626; SKBR-3 HER2 protein level, AlphaScreen, 18-24 h; stronger effect = lower value; HER2 level % of control, % at 10 µM; 65,000 tested, 0.69% active; AID 645;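 active means HER2 level under 5% of the carrier-only control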
M1 antag: antagonists of rat M1 muscarinic receptor | P08482 | CHO-M1 cells, Fluo-4 calcium, ACh EC80 antagonist mode; stronger effect = lower value | B-score at 10 µM | 64,000 tested, 3.4% active | AID 628;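 active means calcium fluorescence response, raw or row-and-column corrected B-score, differing from the plate sample mean either way at a set confidence level, mostly lower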
MKP-1 inh: inhibitors of human MKP-1 phosphatase; inhibition, %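 (compounds tested at a single concentration somewhere between 10 and 100 µM)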; P28562; recombinant MKP-1, OMFP hydrolysis fluorescence; 65,000 tested, 0.15% active;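 active means inhibition above about 50%, limit read from the data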
M1 agonist: agonists of M1 muscarinic receptor; B-score at 10 µM; 64,000 tested, 3% active; CHO-M1 cells, Fluo-4 calcium fluorescence, agonist mode; stronger effect = higher value;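 active means fluorescence rise, raw or as B-score row- and column-corrected plate score, outside the 99.7% band of its plate's samples, either direction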
Cdc25B block: human M-phase inducer phosphatase 2 inhibition. P30305. recombinant Cdc25B, OMFP fluorescence Ex485/Em525. inhibition, %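 (compounds tested at 10 µM final in the well)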. 65,000 tested, 0.1% active; in the data active means inhibition above about 50%
Target sequence (P30305 whole entry, looked up): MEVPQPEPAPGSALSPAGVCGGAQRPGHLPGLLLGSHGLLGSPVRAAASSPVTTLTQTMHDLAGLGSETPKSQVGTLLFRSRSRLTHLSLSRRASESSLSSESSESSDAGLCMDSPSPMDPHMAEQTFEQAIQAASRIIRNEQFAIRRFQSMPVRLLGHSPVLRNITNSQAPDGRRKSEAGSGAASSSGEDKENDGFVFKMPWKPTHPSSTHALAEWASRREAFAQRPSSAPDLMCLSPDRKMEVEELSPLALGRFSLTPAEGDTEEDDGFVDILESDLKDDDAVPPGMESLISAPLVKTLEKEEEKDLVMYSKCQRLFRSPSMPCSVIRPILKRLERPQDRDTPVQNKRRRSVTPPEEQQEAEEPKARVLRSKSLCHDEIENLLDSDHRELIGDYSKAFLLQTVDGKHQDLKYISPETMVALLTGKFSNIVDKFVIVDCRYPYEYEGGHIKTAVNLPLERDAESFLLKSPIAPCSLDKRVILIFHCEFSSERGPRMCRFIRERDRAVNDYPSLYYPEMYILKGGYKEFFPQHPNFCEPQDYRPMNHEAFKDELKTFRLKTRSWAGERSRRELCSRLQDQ
M1 antag confirm: M1 muscarinic receptor (rat) antagonism, confirmed; shares compounds with M1 antag; CHO-M1 cells, Fluo-4 calcium, ACh EC80 antagonism; stronger effect = lower value; calcium response (max-min fluorescence) at 10 µM; 1,700 tested, 43% active;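 active means calcium response below the same-plate mean of wells given acetylcholine alone at its 80%-effect dose, minus 3 SD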
mGluR4 antag: acts on human mGluR4 in M1 antagonist selectivity test. shares compounds with M1 antag. CHO-mGluR4 calcium flux, Fluo-4 fluorescence, glutamate EC80; stronger effect = lower value. fluorescence response (max-min) at 10 µM. 1,700 tested, 0.9% active;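 active means fluorescence response below the plate's average for near-maximal glutamate wells, less 3 SD of those wells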;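 further: raw unnormalized fluorescence span taken in the window right after glutamate addition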
Of the large screens only hits and unclear results are named; the others gave an inactive call (follow-up assays come after a bar, where shown). The list is not random: actives were taken first. Their share in the collection is about 6.8%.

C=CCn1c(N)c(C(=O)NCC2CCCO2)sc1=S (configuration not stated)	none
Cc1nn(-c2ccccc2)c(Cl)c1C1C(C#N)=C(N)OC2=C1C(=O)CCC2 (configuration not stated)	none
COc1ccc(-n2c(COc3ccccc3)nnc2SCc2ccc(C#N)cc2)cc1	M1 antag -3.3 | M1 antag confirm inactive | mGluR4 antag inactive
Cc1cc(C(=O)OCC(=O)Nc2cc(C)on2)c2ccccc2n1	M1 antag -6.1 | M1 antag confirm inactive | mGluR4 antag inactive
CSc1nc2sc3c(c2c(=O)n1C)CCCC3	none
Cc1ccc(-c2nnn(CC(=O)N3CCN(c4ccccc4)CC3)n2)o1	M1 antag -4.16 | M1 antag confirm inactive | mGluR4 antag inactive
COc1ccc2oc(C(=O)c3ccccc3)c(NC(=O)CN3CCN(C)CC3)c2c1	M1 antag -3.2 | M1 antag confirm inactive | mGluR4 antag inactive
CN(C)c1ccc(C2CC(=O)NC3=C2C(=O)CC(C)(C)C3)cc1 (configuration not stated)	none
COc1ccc2[nH]c(=O)c(CN(C)C(=O)COc3ccccc3)cc2c1	M1 antag -9.03 | M1 antag confirm inactive | mGluR4 antag inactive
COCCn1c(COc2cccc(OC)c2)nnc1SCC(=O)N1CCOCC1	none
CN(C)C(=O)CSc1nnc(-c2cc(-c3cccs3)nc3ccccc23)o1	M1 antag -3.68 | M1 antag confirm inactive | mGluR4 antag inactive
COc1ccc(-c2[nH]c(-c3ccc(F)cc3)nc2SCC(=O)NCc2ccco2)cc1OC	none
Cc1cccc2cc(C#N)c(NCCNC(=O)NC3CCCCC3)nc12	none
CC(C)(C)c1cnnn1-c1ccc(NC(=O)c2ccc(Br)o2)cc1	M1 antag -2.3 | M1 antag confirm 560 | mGluR4 antag inactive
COC(=O)c1sc(Nc2ccccc2)nc1C	none
CCCCCNC(=O)C(C#N)c1nc2ccccc2nc1N1CC(C)OC(C)C1 (configuration not stated)	none (no result: HEK293 NFkB inh)
Cc1ccc(S(=O)(=O)Cn2nnnc2C(C(C)C)N2CCc3ccccc3C2)cc1 (configuration not stated)	none
Cc1cc(C)c2cc(CN(CC3CCCO3)C(=O)NC3CCCCC3)c(=O)[nH]c2c1 (configuration not stated)	M1 antag -3.38 | M1 antag confirm inactive | mGluR4 antag inactive
Cc1ccc(C(C)C)c(OCc2nc(-c3nonc3N)no2)c1	M1 antag -2.4 | M1 antag confirm inactive | mGluR4 antag inactive
Cc1ccc(S(=O)(=O)NC(=O)COc2ccccc2C(N)=O)cc1	none
O=c1c2ccccc2[nH]c(=S)n1CCCN1CCN(C2CCCCC2)CC1	M1 antag -2.3 | M1 antag confirm 485 | mGluR4 antag inactive
COc1cccc(-c2nc(CS(=O)(=O)CC(=O)NCCCN3CCc4ccccc4C3)c(C)o2)c1	M1 antag -1.83 | M1 antag confirm inactive | mGluR4 antag inactive
CC1CCN(S(=O)(=O)c2ccc3c(c2)CCN3C(=O)CCC(=O)O)CC1	none
O=S(=O)(c1ccc(NC2CCCCC2)cc1)N1CCOCC1	none
COc1cccc(CN2CCCN(S(=O)(=O)c3ccc(Br)cc3)CC2)c1	M1 antag -10 | M1 antag confirm 301 | mGluR4 antag inactive
COC(=O)c1c(C)oc2cc(Br)c(OCC(=O)C(C)(C)C)cc12	M1 antag -1.9 | M1 antag confirm inactive | mGluR4 antag inactive
Cc1cc(N2CCOCC2)nc2ccc(NC(=O)C3CCC(C)CC3)cc12 (configuration not stated)	none
CCOC(=O)Cn1c(=O)c2c(nc3n2CCCCN3c2ccc(C)cc2)n(C)c1=O	none
O=C(N1CCOCC1)N1CCN(S(=O)(=O)c2ccccc2)C1	none
CC(C)(C)NC(=O)Cn1ccc(=N)c2ccccc21	M1 antag -2.46 | M1 antag confirm inactive | mGluR4 antag inactive
COCCn1c(C)cc(C(=O)COC(=O)c2c(C)nn(Cc3ccccc3)c2C)c1C	none
CC(=O)OC(Cn1ccnc1)c1ccccc1 (configuration not stated)	none
Cc1noc(C)c1CSc1nc2ccccc2n1CCc1ccccc1	M1 antag -3.8 | M1 antag confirm inactive | mGluR4 antag inactive
Cc1ccc(S(=O)(=O)N2CCN(C3CCN(Cc4ccccc4)CC3)CC2)cc1	M1 antag -15 | M1 antag confirm 292 | mGluR4 antag inactive
CCOC(=O)c1cc(C)n(-c2c(C)n(C)n(-c3ccccc3)c2=O)c1C	M1 antag -4.5 | M1 antag confirm 430 | mGluR4 antag inactive
Cn1c(SCc2ccc(Br)cc2)nnc1-c1cccs1	M1 antag -4.36 | M1 antag confirm inactive | mGluR4 antag inactive
CC(C)(C)n1nnnc1C(c1cccs1)N(Cc1ccccc1)Cc1cccnc1 (configuration not stated)	M1 antag -4.67 | M1 antag confirm 377 | mGluR4 antag inactive
CCOC(=O)CC1C(=O)NCCN1C(=O)Nc1ccccc1 (configuration not stated)	M1 antag -2.2 | M1 antag confirm inactive | mGluR4 antag inactive
CCCc1[nH]nc2c1C(c1ccncc1)C(C#N)=C(N)O2 (configuration not stated)	M1 antag -3.7 | M1 antag confirm inactive | mGluR4 antag inactive
CCCc1cc(Nc2c(C)n(C)n(-c3ccccc3)c2=O)n2c(nc3ccccc32)c1C#N	M1 antag -2.4 (no result: HEK293 NFkB inh) | M1 antag confirm inactive | mGluR4 antag inactive
COC(=O)COc1ccc(S(=O)(=O)Nc2ccc(NC(C)=O)cc2)cc1C	M1 antag -3.09 | M1 antag confirm inactive | mGluR4 antag inactive
Cc1oc2c(c1C(=O)NCc1ccccc1)CCCC2	M1 antag -3.72 | M1 antag confirm inactive | mGluR4 antag inactive
Cc1ccc(Nc2cc(C)nc3nc(C)nn23)cc1	none
CCCCOc1ccc(S(=O)(=O)n2c(C)nc3ccccc32)cc1	M1 antag -3.5 | M1 antag confirm inactive | mGluR4 antag inactive
CCCSc1nc(N)c2c3c(sc2n1)CN(C)CC3	M1 antag -3.85 | M1 antag confirm 485 | mGluR4 antag inactive
CCCN(CCC)c1nc2ccccc2nc1C(C#N)C(=O)OC(C)COC (configuration not stated)	none (no result: HEK293 NFkB inh)
CCOC(=O)c1c(C2COc3ccccc3O2)csc1NC(=O)c1ccco1 (configuration not stated)	none
